Source: PubChem (several laboratories)
NS3 helicase inh – blocks Hepatitis C virus NS3 helicase unwinding; inhibition, % at 10.9 µM; NS3 helicase DNA unwinding, Cy5 molecular beacon fluorescence; 0.56% of 290,000 active; AID 1800;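 active = inhibition above the mean of all tested compounds plus 3 SD, set per campaign, cut at about 35% in these data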;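 also: 0% = DMSO wells and 100% = thioflavine S control wells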
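Compound dosing – single dose, 10.9 µM nominal final, DMSO 0.8% final · System – NS3 helicase fragment of HCV · Buffer or medium – MOPS pH 6.5, MgCl2, DTT, Tween20, BSA · Signal – Cy5 beacon fluorescence read at start and 1 h · Also added – annealed dual-labelled DNA beacon duplex, ATP-started · Schedule – 1 h at 25 °C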
PfM18AAP inh-1 – PfM18AAP enzyme inhibition | inhibition, % at 7.35 µM | recombinant PfM18AAP, H-Glu-NHMec fluorogenic cleavage | 1.2% of 290,000 active;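 active = inhibition above the campaign mean inhibition over all tested compounds plus 3 SD, cut at about 28% in these data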;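 also: 0% = plate median of test compound wells and 100% = 2 mM ZnCl2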
EBNA-1 inhibitor – blocks EBNA-1 binding to DNA; EBNA-1 DNA binding, fluorescence polarization; inhibition, % at 14.8 µM; 0.34% of 300,000 active; AID 1950; in the data active = inhibition above about 28%
ALR inh – human ALR oxidase inhibition via reduced H2O2. purified ALR, DTT oxidation, H2O2 HRP-luminol luminescence. inhibition, % (no concentration beside the values). AID 485317. 3.8% of 290,000 active;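 active = mean replicate inhibition above about 79%, with every replicate also reaching it, limit read from the data; inconclusive = only one of the two criteria met; inactive = mean below limit and not every replicate reaching it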
Target sequence (P55789 whole entry, looked up): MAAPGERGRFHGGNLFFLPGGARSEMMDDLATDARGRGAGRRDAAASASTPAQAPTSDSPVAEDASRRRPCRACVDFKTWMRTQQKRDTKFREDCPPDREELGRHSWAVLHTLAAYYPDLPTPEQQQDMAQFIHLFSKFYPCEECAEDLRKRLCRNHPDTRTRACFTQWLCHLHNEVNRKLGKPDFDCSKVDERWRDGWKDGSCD
ZTA DNA inh – ZTA (EBV) inhibition in EBNA-1 counter-screen | P03206 | ZTA-DNA binding, fluorescence polarization | inhibition, % at 11 µM | 0.15% of 320,000 active; in the data active = inhibition above about 33%
core dimer inh – HCV core protein dimerization inhibition. TR-FRET GST/Flag-core106 dimerization, 1536-well. inhibition, % at 5 µM. 0.33% of 300,000 active. AID 1899;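 active = inhibition above the mean of all tested compounds plus 3 SD, set per screening campaign, cut at about 45% in these data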
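System: GST/Flag-tagged HCV core106 proteins. Incubation: compound-protein-antibody incubation 4 h at 22.5 °C. Technique: HTRF with 340 nm excitation, 617/671 nm emission. Medium: KF-containing HEPES buffer, pH 7.45, DTT, CHAPS, BSA. Read-out: inhibition (%) from 671 over 617 nm ratio. Also added: Eu(K)-anti-GST 90 ng/mL plus XL665-anti-Flag 1 µg/mL.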
PfM18AAP inh-2 – confirmation of Plasmodium falciparum M18 aspartyl aminopeptidase inhibitors; shares compounds with PfM18AAP inh-1; recombinant PfM18AAP, H-Glu-NHMec fluorogenic cleavage; inhibition, % at 7.35 µM; 28% of 2,400 active; AID 2170;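 active = mean inhibition over replicate wells above the hit cutoff set for the earlier primary screen, cut at about 29% in these data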;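 also: 0% = median of test compound wells and 100% = 2 mM ZnCl2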
CTSL1 confirm – Cathepsin L (human) inhibition, confirmation; 2,400 tested, under 10 active; purified cathepsin L1, Z-Leu-Arg-MCA fluorescence; inhibition, % at 5.96 µM; shares compounds with PfM18AAP inh-1;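 active = average inhibition across replicates above the hit cutoff set in the earlier primary screen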;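 also: 0% = median of test compound wells and 100% = Z-Phe-Ala-diazomethylketone 1 µM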
Target sequence (P07711 whole entry, looked up): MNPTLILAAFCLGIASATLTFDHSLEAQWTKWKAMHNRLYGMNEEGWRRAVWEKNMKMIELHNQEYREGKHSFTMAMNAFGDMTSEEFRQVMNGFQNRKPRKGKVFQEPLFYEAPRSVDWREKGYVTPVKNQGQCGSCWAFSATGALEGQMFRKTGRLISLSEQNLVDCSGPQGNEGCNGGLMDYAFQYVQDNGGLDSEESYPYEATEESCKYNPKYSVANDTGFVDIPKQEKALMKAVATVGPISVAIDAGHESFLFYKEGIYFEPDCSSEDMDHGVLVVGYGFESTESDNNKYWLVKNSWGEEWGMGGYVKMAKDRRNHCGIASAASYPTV
The depositor's hits bear a star; ? = inconclusive; . = no result shown. The list is not random: actives were taken first. Their share in the collection is about 5.2%.

SMILES | NS3 helicase inh | PfM18AAP inh-1 | EBNA-1 inhibitor | ALR inh | ZTA DNA inh | core dimer inh | PfM18AAP inh-2 | CTSL1 confirm
C=CCOC(=O)C1=C(C)N=c2s/c(=C3\C(=O)N(CC(=O)O)c4ccccc43)c(=O)n2C1c1ccc(OC)cc1 (centres undefined) | 15 | -4 | -1 | 63 | 8 | 10 | . | .
COc1cc(Br)ccc1C1CC(=O)C(C)C(c2ccc(Br)cc2OC)N1 (centres undefined) | -25 | 3 | 5 | -37 | 4 | 11 | . | .
COCCNC(=O)CN1CCOc2ccccc21 | 3 | 2 | 8 | . | -2 | -1 | . | .
Cc1ccc(O)c(NC(=O)/C=C/C(=O)O)c1 | 6 | 33* | -1 | 67 | 8 | 1 | -22 | 4
OCCn1c(-c2ccc3c(c2)OCO3)csc1=Nc1ccccc1 | -8 | 37* | 8 | . | -4 | -10 | -52 | 3
O=C(CCS(=O)(=O)c1ccc(F)cc1)Nc1nc(-c2ccncc2)cs1 | 14 | 52* | -18 | -4 | -5 | -3 | 18 | 1
O=C(O)Cc1ccc2ocnc2c1 | 8 | 45* | -2 | 65 | -6 | -4 | 6 | 1
CCCCc1ccc(NC(=O)CSc2nc(=O)n3cc(C)ccc3n2)cc1 | . | . | -1 | -5 | 18 | 4 | . | .
O=C(COC(=O)c1ccc(O)cc1O)NC1CC1 | . | . | . | 13 | -11 | . | . | .
CCN1/C(=C/C=C/C=C/C=C/c2sc3ccccc3[n+]2CC)Sc2ccccc21 | -59 | 40* | 42* | 12 | 60* | 28 | -2 | 3
Cc1ccc(-n2sc3ccccc3c2=O)cc1 | 3 | 66* | 6 | 5 | -10 | -14 | 76* | 6
Cc1ccc(NC(=S)Nn2cnnc2)c(C)c1 | 8 | 72* | . | 27 | . | . | 65* | 0
O=C(Cc1csc(N2CCOCC2)n1)N/N=C/c1ccc(O)c(O)c1O | 21 | 47* | . | . | . | . | 16 | -3
CN1CCN(C(=O)c2ccccc2NC(=O)c2cccc(Cl)c2)CC1 | 7 | -2 | -5 | -1 | 3 | -11 | . | .
O=C(NCCCN1CCOCC1)c1sc2cc([N+](=O)[O-])ccc2c1Cl | 4 | 59* | -7 | -48 | -7 | -10 | 33* | -3
O=C(Nc1ccc(N2CCN(C(=O)c3cccs3)CC2)cc1)c1ccc(F)cc1 | 0 | -1 | -13 | . | 5 | -4 | . | .
N#CC1=C(N)SC(N)=C(C#N)C1C1CC=CCC1 (centres undefined) | 4 | 36* | 0 | 4 | 9 | 3 | -11 | -3
O=c1cc(CN2CCN(Cc3ccccc3)CC2)c2ccc(O)c(O)c2o1 | -7 | 48* | 25 | 100* | 20 | -1 | 9 | -5
CCCC(NC(=O)c1c(C)noc1C)C12CC3CC(CC(C3)C1)C2 (centres undefined) | -4 | -6 | -2 | 3 | -14 | -1 | . | .
CCN(C(=O)Cn1cnc2c1c(=O)n(C)c(=O)n2C)C1CCCCC1 | . | . | . | -1 | -4 | . | . | .
N#C/C(Cn1c[n+](NC(=O)Nc2ccccc2)cn1)=N/O | 3 | 47* | 3 | -12 | 14 | -9 | 10 | 2
O=C(O)CCOc1ccc2c(c1)OCCO2 | 2 | 63* | 5 | -25 | 12 | -3 | -45 | -3
NC(=S)NNC(=O)c1cccc(Br)c1 | -4 | 23 | -7 | 25 | 2 | -3 | . | .
C=CCNC(=S)NNC(=O)c1cccc(Br)c1 | 4 | 12 | -12 | 36 | 1 | -10 | . | .
COc1ccc(/C=C(\C#N)C(=O)c2cccn2C)cc1 | 5 | 4 | 2 | 1 | 0 | -1 | . | .
SMILES | NS3 helicase inh | PfM18AAP inh-1 | EBNA-1 inhibitor | ALR inh | ZTA DNA inh | core dimer inh | PfM18AAP inh-2 | CTSL1 confirm
O=C(/C=C/c1ccco1)N(Cc1cccc(F)c1)C1CCS(=O)(=O)C1 (centres undefined) | 6 | -4 | 22 | 5 | 6 | 14 | . | .
Cc1ccc(/C(O)=C/c2nc3ccccc3oc2=O)cc1 | 10 | 13 | -3 | -1 | 9 | 5 | . | .
CC(=O)NNC(=S)NC(=O)c1ccc(C)cc1 | 2 | 21 | 2 | . | -5 | -1 | . | .
COc1ccc(NC(=O)CN(C)C(=O)c2cc3c(s2)CCCCC3)cc1 | -19 | 1 | -1 | -6 | -11 | 8 | . | .
Cc1ccc(-c2nc3cc(N)ccc3o2)cc1Br | -1 | 1 | -2 | 66 | -7 | -2 | . | .
O=C(NC(=S)NNS(=O)(=O)c1ccccc1)c1ccc([N+](=O)[O-])cc1 | -8 | 50* | -10 | . | 0 | -10 | -9 | 4
CCN(CC)c1ccc(CNc2ccc(Br)cn2)cc1 | -1 | 1 | -4 | . | -7 | -4 | . | .
O=C(C/C=N\OCc1ccc([N+](=O)[O-])cc1)Nc1ccccc1 | -6 | 33* | -15 | -14 | 3 | 2 | -33 | -1
COc1ccc(-n2c(Cn3nc(C(F)(F)F)cc3C)n[nH]c2=S)cc1 | 22 | 32* | 8 | 21 | -21 | -9 | -17 | -3
NC(=S)NNc1ccnc2cc(Cl)ccc12 | -12 | 55* | 11 | 103* | 17 | -7 | 28* | 4
CCOc1cccc(=O)c2c(C)n(C)c(C)c12 | 11 | 22 | -15 | 1 | 0 | 11 | . | .
COc1cc(OC)cc(C(=O)n2cnnc2N)c1 | 0 | 53* | 7 | ? | -4 | -13 | 49* | 0
COc1ccc(Cl)cc1NS(=O)(=O)c1cccc(C(=O)NC2CC2)c1 | . | . | . | 10 | . | . | . | .
c1ccc(NCc2ccccn2)cc1 | -20 | -1 | -10 | 2 | -9 | 13 | . | .
COC(=O)C(C)Sc1n[nH]c(=S)s1 (centres undefined) | 6 | 37* | 8 | 33 | 10 | -6 | -24 | -1
COc1ccc(N2CCN(CC(=O)c3ccc(O)cc3O)CC2)cc1 | 1 | 37* | -8 | 41 | -8 | 7 | -6 | -2
O=C(CCSc1ccc(Cl)cc1)N1CCCCCC1 | 1 | -1 | 9 | -1 | -12 | 2 | . | .
CCOC(=O)Cc1nnc(NC(=O)c2ncn[nH]2)s1 | 5 | 46* | -17 | 2 | -10 | -5 | 0 | -4
C[C@H](CO)N1C[C@H](C)[C@@H](CN(C)S(=O)(=O)c2cn(C)cn2)Oc2ccc(NC(=O)Cn3cnnn3)cc2C1=O | . | . | . | -14 | . | . | . | .
